p97 inhibitor: inhibitors of human p97 ATPase, primary screen, biochemical. recombinant p97 ATPase, Kinase-Glo ATP luminescence, 3 h. AID 1481, 2009. actives 0.42% (n = 220,000). Transitional endoplasmic reticulum ATPase (Homo sapiens), P55072. inhibition, % at 8 µM;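 note: 0% = DMSO vehicle and 100% = wells lacking enzyme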
UBC9 SUMO inh: inhibitors of in vitro SUMOylation cascade, primary screen, biochemical, HTRF, uHTS; inhibition, % at 35 µM; HTRF SUMOylation assay, SAE1/SAE2 + UBC9; SUMO-conjugating enzyme UBC9 (Homo sapiens), P63279; actives 0.36% (n = 290,000); in the data active = inhibition above about 50%, passing the limit was not always enough
14-3-3 Bad inh: inhibitors of 14-3-3 zeta/Bad binding, primary screen, biochemical, TR-FRET, bovine 14-3-3 zeta | TR-FRET 14-3-3zeta/Dy647-pBad peptide displacement, 1 h | inhibition, % at 21.7 µM | AID 781, 2007 | actives 0.71% (n = 220,000);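 active = inhibition above about 70%, limit read from the data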;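 note: 0% = full 14-3-3 plus peptide FRET controls and 100% = background without 14-3-3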
Tb MetRS inh: T. brucei MetRS inhibitors, primary screen, biochemical, luminescence; purified T. brucei MetRS, ATP depletion, Kinase-Glo luminescence; inhibition, % at 11.9 µM; actives 0.4% (n = 360,000); AID 624268, 2012;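 active = inhibition above a per-plate cutoff of the control wells' mean inhibition plus 3 SD, cut at about 5.5% in these data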;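 note: 0% = DMSO wells median and 100% = median of wells with control inhibitor compound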
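Material: T. brucei methionyl-tRNA synthetase, purified; reagent: substrates ATP, L-methionine and bulk Escherichia coli tRNA; dosing: 11.9 µM single point; timing: 15 min plus 2 h at 25 °C; detection: luminescence of leftover ATP; evaluation: % inhibition; control set: DMSO-only wells as low control; replicates: singlicate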
p47phox inh: p47phox/p22phox peptide binding inhibitors, primary screen, biochemical, uHTS, NADPH oxidase regulatory subunit; actives 0.53% (n = 220,000); inhibition, % at 24.7 µM; fluorescence polarization, 2 h;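 active = inhibition above about 30%, limit read from the data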;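 note: 0% = p47phox with labelled peptide and 100% = labelled peptide alone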
eIF4E 4G PPI: eIF4E–eIF4G protein interaction inhibitors, primary screen, biochemical, uHTS, TR-FRET, eIF4GI fragment | AID 782, 2007 | inhibition, % at 21.7 µM | TR-FRET eIF4E-eIF4GI(517-606) binding, 2 h | actives 0.37% (n = 220,000);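 active = inhibition above about 30%, limit read from the data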;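 note: 0% = full FRET control wells and 100% = background wells lacking eIF4GI fragment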
TbMetRS confirm: T. brucei MetRS inhibitors, confirmation, biochemical, luminescence. actives 93% (n = 1,400). inhibition, % at 11.9 µM. T. brucei MetRS enzyme, luminescence (ATP depletion). AID 624412, 2012. shares compounds with Tb MetRS inh; in the data active = inhibition above about 7%
Jurkat cytotox: Jurkat T cell cytotoxicity, cytotoxicity control for T. brucei MetRS inhibitor project, luminescence, high throughput; shares compounds with Tb MetRS inh; Jurkat cells viability, ATP luminescence; inhibition, % at 8.3 µM; actives 12% (n = 1,400);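 note: 0% = vehicle and 100% = reference inhibitor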
Tb MetRS inh FP: T. brucei MetRS inhibitors, orthogonal assay for T. brucei MetRS inhibitor project, biochemical, fluorescence polarization | AID 651607, 2012 | inhibition, % at 11.9 µM | shares compounds with Tb MetRS inh | purified T. brucei MetRS | actives 44% (n = 1,400); in the data active = inhibition above about 17%;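 note: 0% = vehicle wells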
* hit, by the source's call; . = no result given. Most compounds without a hit are left out; they make up all but 1.6% or so of the library. Cut-off read from the data, not from the text of the source, unless noted: active = inhibition above about 15%; inactive = the rest.

SMILES	p97 inhibitor	UBC9 SUMO inh	14-3-3 Bad inh	Tb MetRS inh	p47phox inh	eIF4E 4G PPI	TbMetRS confirm	Jurkat cytotox	Tb MetRS inh FP
CCN1C(=O)C(O)(C2COC(C)(C)CC2=O)c2ccccc21 (centres undefined)	-3	1	-11	0	-18	-7	.	.	.
O=C(Cc1nc2ccccc2[nH]1)c1ccc(Br)cc1	-7	8	-9	11*	-10	-7	2	10	6
C=CCNC(=S)NNC(=O)c1ccc(=O)n(Cc2ccccc2)c1	4	-5	-19	13*	-1	-1	24*	1	9
Cc1cccc(OCC(=O)O/N=C(\N)Cc2ccc([N+](=O)[O-])cc2)c1	3	2	-6	0	0	0	.	.	.
O=c1[nH]c(/C=C/c2ccccn2)nc2ccccc12	.	14	.	0	.	.	.	.	.
C(=C/c1nccc2c1[nH]c1ccccc12)/c1ccc2c(c1)OCO2	5	-11	-4	5.9*	1	0	3	42*	91*
NC(=S)Nc1cccc(-c2n[nH]c(=S)o2)c1	-1	17	-1	14*	-8	-2	35*	1	17*
CN1CC(=O)N2C(c3cccc([N+](=O)[O-])c3)c3[nH]c4ccccc4c3C[C@H]2C1=O (some centres undefined)	.	1	.	78*	.	.	105*	-5	91*
CCOc1ccc(N2CC(C(=O)NCCc3ccc(S(N)(=O)=O)cc3)CC2=O)cc1 (centres undefined)	.	12	.	-1	.	.	.	.	.
COc1ccc(/C=C/CN2CCC(C(=O)NC(c3ccc(F)cc3)c3ccc4ccccc4n3)CC2)cc1 (centres undefined)	.	.	.	0	.	.	.	.	.
COCCNc1ncnc2c1[nH]c1ccccc12	4	0	-2	59*	-3	-1	77*	11	42*
CCn1c(CC(=O)Nc2ccc(C)cc2)nnc1SCC(=O)N1CCOCC1	.	16	.	0	.	.	.	.	.
C[C@H](O)[C@@H]1C(=O)N2CCc3c([nH]c4ccccc34)[C@@H]2C[C@@H]1N(C)C(=O)Nc1cccc2ccccc12	.	.	.	1	.	.	.	.	.
CC1CCCN(CCCN2C(=O)C3C(C(=O)Nc4cccc(Cl)c4)C4C=CC3(O4)C2C(=O)NC2CCCCC2)C1 (centres undefined)	.	-5	.	-1	.	.	.	.	.
Nc1ncnc2nc(SCCOc3ccc(Cl)cc3)[nH]c12	-1	-2	-16	5.7*	3	-5	14*	-12	2
COc1cccc(N2CCN(c3ncnc4c3[nH]c3ccc(F)cc34)CC2C)c1 (centres undefined)	6	-13	-4	8.5*	-24	-10	12*	95*	14
CC(O)CNc1nc2ccccc2n1-c1ncnc2sc3c(c12)CCC3 (centres undefined)	2	18	-11	9.3*	-5	9	16*	4	6
Cc1ccc(Nc2nnc(SCC(=O)Nc3ccc(S(=O)(=O)N4CCOCC4)cc3)s2)cc1	0	-16	7	8.5*	-8	0	15*	5	14
N#C/C(=C/c1ccc(O)c(O)c1)C(=O)NCc1ccc(Cl)cc1	.	-13	.	15*	.	.	36*	17*	11
COC(=O)[C@H](Cc1c[nH]c2ccccc12)NC(=O)NCc1ccc(OC)c(OC)c1	.	2	.	0	.	.	.	.	.
